From ChEMBL document CHEMBL1124493, “Synthesis and tumor uptake of 5-82Br- and 5-131I-labeled 5-halo-1-(2-fluoro-2-deoxy-beta-D-ribofuranosyl)uracils” (J Med Chem, 1989)
Blank lines part the entries; values can stand above or below the molecule they belong to.

Columns and labels:
Mus musculus [1] = test: Biodistribution of intravenously injected [131I]-labeled compound in bone of BDF1 female mice bearing subcutaneous Lewis lung carcinoma after 2 hours; format: ADME, organism-based, Bone element; settings: in vivo, iv
Procedure, shortened: (§1)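 Female BDF1 mice bearing subcutaneous Lewis lung carcinoma received a single intravenous dose of 0.5-1.8 μg of the 131I-labeled nucleoside (55-110 kBq). They were sacrificed at set times, and tissues were weighed wet and γ-counted. Activity is expressed as percent of injected dose per gram of wet tissue, given as mean ± standard deviation for six animals.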

Mus musculus [2] = test: Biodistribution of intravenously injected [131I]-labeled compound in blood of BDF1 female mice bearing subcutaneous Lewis lung carcinoma after 24 hours; format: ADME, organism-based; settings: in vivo, iv; procedure, shortened: as §1
Mus musculus [3] = test: Biodistribution of intravenously injected [131I]-labeled compound in gut of BDF1 female mice bearing subcutaneous Lewis lung carcinoma after 0.50 hours; format: ADME, organism-based; settings: in vivo, iv, 0.5 h; procedure, shortened: as §1
Mus musculus [4] = test: Biodistribution of intravenously injected [131I]-labeled compound in gut of BDF1 female mice bearing subcutaneous Lewis lung carcinoma after 4 hours; format: ADME, organism-based; settings: in vivo, iv; procedure, shortened: as §1
Mus musculus [5] = test: Biodistribution of intravenously injected [131I]-labeled compound in gut of BDF1 female mice bearing subcutaneous Lewis lung carcinoma after 8 hours; format: ADME, organism-based; settings: in vivo, iv; procedure, shortened: as §1
Mus musculus [6] = test: Biodistribution of intravenously injected [131I]-labeled compound in kidney of BDF1 female mice bearing subcutaneous Lewis lung carcinoma after 0.5 hours; format: ADME, organism-based; settings: in vivo, iv; procedure, shortened: as §1
Mus musculus [7] = test: Biodistribution of intravenously injected [131I]-labeled compound in kidney of BDF1 female mice bearing subcutaneous Lewis lung carcinoma after 24 hours; format: ADME, organism-based; settings: in vivo, iv; procedure, shortened: as §1
Mus musculus [8] = test: Biodistribution of intravenously injected [131I]-labeled compound in kidney of BDF1 female mice bearing subcutaneous Lewis lung carcinoma after 8 hours; format: ADME, organism-based; settings: in vivo, iv; procedure, shortened: as §1
Mus musculus [9] = test: Biodistribution of intravenously injected [131I]-labeled compound in lung of BDF1 female mice bearing subcutaneous Lewis lung carcinoma after 0.5 hours; format: ADME, organism-based; settings: in vivo, iv; procedure, shortened: as §1
Mus musculus [10] = test: Biodistribution of intravenously injected [131I]-labeled compound in liver of BDF1 female mice bearing subcutaneous Lewis lung carcinoma after 0.25 hours; format: ADME, organism-based; settings: in vivo, iv; procedure, shortened: as §1
Mus musculus [11] = test: Biodistribution of intravenously injected [131I]-labeled compound in muscle of BDF1 female mice bearing subcutaneous Lewis lung carcinoma after 0.5 hours; format: ADME, organism-based, Muscle tissue; settings: in vivo, iv; procedure, shortened: as §1
Mus musculus [12] = test: Biodistribution of intravenously injected [131I]-labeled compound in muscle of BDF1 female mice bearing subcutaneous Lewis lung carcinoma after 1 hours; format: ADME, organism-based, Muscle tissue; settings: in vivo, iv
Procedure, shortened: (§2)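 Female BDF1 mice with subcutaneous Lewis lung carcinoma given i.v. 0.5-1.8 μg of 131I-labeled nucleoside (55-110 kBq). Killed at set times. Tissues weighed wet and γ-counted. Radioactivity expressed as percent injected dose per gram wet tissue, mean ± SD of six animals.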

Mus musculus [13] = test: Biodistribution of intravenously injected [131I]-labeled compound in muscle of BDF1 female mice bearing subcutaneous Lewis lung carcinoma after 2 hours; format: ADME, organism-based, Muscle tissue; settings: in vivo, iv; procedure, shortened: as §2
Mus musculus [14] = test: Biodistribution of intravenously injected [131I]-labeled compound in stomach of BDF1 female mice bearing subcutaneous Lewis lung carcinoma after 1 hours; format: ADME, organism-based; settings: in vivo, iv; procedure, shortened: as §2
Mus musculus [15] = test: Biodistribution of intravenously injected [131I]-labeled compound in spleen of BDF1 female mice bearing subcutaneous Lewis lung carcinoma after 24 hours; format: ADME, organism-based; settings: in vivo, iv; procedure, shortened: as §2
Mus musculus [16] = test: Biodistribution of intravenously injected [131I]-labeled compound in spleen of BDF1 female mice bearing subcutaneous Lewis lung carcinoma after 4 hours; format: ADME, organism-based; settings: in vivo, iv; procedure, shortened: as §2
Mus musculus [17] = test: Biodistribution of intravenously injected [131I]-labeled compound in spleen of BDF1 female mice bearing subcutaneous Lewis lung carcinoma after 0.25 hours; format: ADME, organism-based; settings: in vivo, iv; procedure, shortened: as §2
Mus musculus [18] = species: Mus musculus; test: Other urinary compounds observed in BDF1 female mice bearing lewis lung tumor after 2-3 hr of injected [131I]-compound; format: functional, tissue-based; settings: Urine
Mus musculus [19] = species: Mus musculus; test: Other urinary compounds observed in BDF1 female mice bearing lewis lung tumor after 6-7 hr of injected [131I]-compound; format: functional, tissue-based; settings: Urine
Mus musculus [20] = species: Mus musculus; test: Urinary [131I]- compound observed in BDF1 female mice bearing lewis lung tumor after 6-7 hr of injected [131I]-compound; format: functional, tissue-based; settings: Urine
Mus musculus [21] = species: Mus musculus; test: Urinary [131I]5-iodouracil observed in BDF1 female mice bearing lewis lung tumor after 0-0.5 hr of injected [131I]-compound; format: functional, tissue-based; settings: Urine
Mus musculus [22] = test: Biodistribution of intravenously injected [82Br]-labeled compound in tumor of BDF1 female mice bearing subcutaneous Lewis lung carcinoma after 2 hours; format: ADME, organism-based; settings: in vivo, iv
Mus musculus [23] = test: Biodistribution of intravenously injected [82Br]-labeled compound in spleen of BDF1 female mice bearing subcutaneous Lewis lung carcinoma after 1 hours; format: ADME, organism-based; settings: in vivo, iv
Procedure, shortened: (§3)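 Female BDF1 mice with subcutaneous Lewis lung carcinoma given an iv injection of [82Br]-labelled nucleoside, 47-130 μg carrying 20-60 kBq 82Br. Tissues were excised, weighed wet and γ-counted. Values are percent injected dose per gram of wet tissue, mean ± standard deviation of six animals, with organ-to-tumour ratios derived.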

Mus musculus [24] = test: Biodistribution of intravenously injected [82Br]-labeled compound in spleen of BDF1 female mice bearing subcutaneous Lewis lung carcinoma after 24 hours; format: ADME, organism-based; settings: in vivo, iv
Mus musculus [25] = test: Biodistribution of intravenously injected [82Br]-labeled compound in bone of BDF1 female mice bearing subcutaneous Lewis lung carcinoma after 8 hours; format: ADME, organism-based, Bone element; settings: in vivo, iv
Procedure, shortened: (§4)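 82Br-labeled nucleoside given intravenously to female BDF1 mice bearing subcutaneous Lewis lung carcinoma, at 47-130 μg carrying 20-60 kBq. Mice sacrificed at each time point. Wet-weighed tissues γ-counted. Values are percent injected dose per gram wet tissue, mean ± SD, n = 6.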

Mus musculus [26] = test: Biodistribution of intravenously injected [82Br]-labeled compound in heart of BDF1 female mice bearing subcutaneous Lewis lung carcinoma after 24 hours; format: ADME, organism-based; settings: in vivo, iv; procedure, shortened: as §3
Mus musculus [27] = test: Biodistribution of intravenously injected [82Br]-labeled compound in kidney of BDF1 female mice bearing subcutaneous Lewis lung carcinoma after 0.25 hours; format: ADME, organism-based; settings: in vivo, iv; procedure, shortened: as §3
Mus musculus [28] = test: Biodistribution of intravenously injected [82Br]-labeled compound in bone of BDF1 female mice bearing subcutaneous Lewis lung carcinoma after 0.25 hours; format: ADME, organism-based, Bone element; settings: in vivo, iv; procedure, shortened: as §4
Mus musculus [29] = test: Biodistribution of intravenously injected [82Br]-labeled compound in lung of BDF1 female mice bearing subcutaneous Lewis lung carcinoma after 8 hours; format: ADME, organism-based; settings: in vivo, iv; procedure, shortened: as §3
Mus musculus [30] = test: Biodistribution of intravenously injected [82Br]-labeled compound in muscle of BDF1 female mice bearing subcutaneous Lewis lung carcinoma after 2 hours; format: ADME, organism-based, Muscle tissue; settings: in vivo, iv; procedure, shortened: as §3
Mus musculus [31] = test: Biodistribution of intravenously injected [82Br]-labeled compound in skin of BDF1 female mice bearing subcutaneous Lewis lung carcinoma after 0.50 hours; format: ADME, organism-based, Zone of skin; settings: in vivo, iv, 0.5 h; procedure, shortened: as §3
Mus musculus [32] = test: Biodistribution of intravenously injected [82Br]-labeled compound in skin of BDF1 female mice bearing subcutaneous Lewis lung carcinoma after 1 hours; format: ADME, organism-based, Zone of skin; settings: in vivo, iv; procedure, shortened: as §3
Mus musculus [33] = test: Biodistribution of intravenously injected [82Br]-labeled compound in skin of BDF1 female mice bearing subcutaneous Lewis lung carcinoma after 2 hours; format: ADME, organism-based, Zone of skin; settings: in vivo, iv; procedure, shortened: as §3
Mus musculus [34] = test: Biodistribution of intravenously injected [82Br]-labeled compound in skin of BDF1 female mice bearing subcutaneous Lewis lung carcinoma after 24 hours; format: ADME, organism-based, Zone of skin; settings: in vivo, iv; procedure, shortened: as §3
Mus musculus [35] = test: Biodistribution of intravenously injected [82Br]-labeled compound in spleen of BDF1 female mice bearing subcutaneous Lewis lung carcinoma after 0.25 hours; format: ADME, organism-based; settings: in vivo, iv; procedure, shortened: as §3
Mus musculus [36] = test: Biodistribution of intravenously injected [82Br]-labeled compound in liver of BDF1 female mice bearing subcutaneous Lewis lung carcinoma after 2 hours; format: ADME, organism-based; settings: in vivo, iv; procedure, shortened: as §3
Mus musculus [37] = test: Biodistribution of intravenously injected [82Br]-labeled compound in spleen of BDF1 female mice bearing subcutaneous Lewis lung carcinoma after 8 hours; format: ADME, organism-based; settings: in vivo, iv
Mus musculus [38] = test: Biodistribution of intravenously injected [82Br]-labeled compound in skin of BDF1 female mice bearing subcutaneous Lewis lung carcinoma after 0.25 hours; format: ADME, organism-based, Zone of skin; settings: in vivo, iv; procedure, shortened: as §3

Injected dose/g (Mus musculus [1]): 1.2%
Injected dose/g (Mus musculus [2]): 0.16%
Injected dose/g (Mus musculus [3]): 2.8%
Injected dose/g (Mus musculus [4]): 2.1%
Injected dose/g (Mus musculus [5]): 1.3%
Injected dose/g (Mus musculus [6]): 18.5%
Injected dose/g (Mus musculus [7]): 0.14%
Injected dose/g (Mus musculus [8]): 4.1%
Injected dose/g (Mus musculus [9]): 7.5%
Injected dose/g (Mus musculus [10]): 5.3%
Injected dose/g (Mus musculus [11]): 2%
Injected dose/g (Mus musculus [12]): 2.3%
Injected dose/g (Mus musculus [13]): 1.3%
Injected dose/g (Mus musculus [14]): 4.5%
Injected dose/g (Mus musculus [15]): 0.5%
Injected dose/g (Mus musculus [16]): 1.8%
Injected dose/g (Mus musculus [17]): 3.2%
Structure (SMILES): O=c1[nH]c(=O)n([C@@H]2O[C@H](CO)[C@@H](O)[C@H]2F)cc1I
Radioactive constituents (Mus musculus [18]): 3.5%
Radioactive constituents (Mus musculus [19]): 0%
Radioactive constituents (Mus musculus [20]): 60.2%
Radioactive constituents (Mus musculus [21]): 1.8%

Injected dose/g (Mus musculus [22]): 0.57%
Injected dose/g (Mus musculus [23]): 0.38%
Injected dose/g (Mus musculus [24]): 0.24%
Injected dose/g (Mus musculus [25]): 0.23%
Injected dose/g (Mus musculus [26]): 0.48%
Injected dose/g (Mus musculus [27]): 7.69%
Injected dose/g (Mus musculus [28]): 0.52%
Injected dose/g (Mus musculus [29]): 0.46%
Injected dose/g (Mus musculus [30]): 0.19%
Injected dose/g (Mus musculus [31]): 0.72%
Injected dose/g (Mus musculus [32]): 0.45%
Injected dose/g (Mus musculus [33]): 0.39%
Injected dose/g (Mus musculus [34]): 0.22%
Injected dose/g (Mus musculus [35]): 1.06%
Injected dose/g (Mus musculus [36]): 0.32%
Injected dose/g (Mus musculus [37]): 0.34%
Injected dose/g (Mus musculus [38]): 1.39%
Structure (SMILES): O=c1[nH]c(=O)n([C@H]2O[C@@H](CO)[C@H](O)[C@H]2F)cc1Br
